For series [1], the target named is T1, Cytochrome P450 3A4 (Homo sapiens, UniProt P08684). The series is described as follows: Concentration required to inhibit cytochrome P450 isozyme CYP3A4-BzRes in vitro by 50%. Type of series: ADME.
Series [2] deals with T1, Cytochrome P450 3A4. The series is described as follows: Concentration required to inhibit cytochrome P450 isozyme CYP3A4-BFC in vitro by 50%. Type of series: ADME.
The next series addresses T2, Cytochrome P450 1A2 (Homo sapiens, UniProt P05177).
T2 sequence (P05177 whole entry): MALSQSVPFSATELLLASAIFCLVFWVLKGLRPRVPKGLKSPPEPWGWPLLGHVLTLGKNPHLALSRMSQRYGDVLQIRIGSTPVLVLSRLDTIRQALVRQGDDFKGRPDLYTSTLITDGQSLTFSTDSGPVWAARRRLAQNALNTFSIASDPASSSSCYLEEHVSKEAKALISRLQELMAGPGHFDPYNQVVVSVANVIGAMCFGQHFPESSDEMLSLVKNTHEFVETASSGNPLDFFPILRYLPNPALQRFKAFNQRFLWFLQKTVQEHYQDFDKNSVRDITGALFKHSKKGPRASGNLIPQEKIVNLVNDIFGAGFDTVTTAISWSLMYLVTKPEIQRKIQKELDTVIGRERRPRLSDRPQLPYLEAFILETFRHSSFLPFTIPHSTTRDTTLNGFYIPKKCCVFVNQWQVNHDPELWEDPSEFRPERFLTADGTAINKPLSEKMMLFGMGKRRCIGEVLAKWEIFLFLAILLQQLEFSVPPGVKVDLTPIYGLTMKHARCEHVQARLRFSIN
The series is described as follows: Concentration required to inhibit Cytochrome P450 1A2 in vitro by 50%. Type of series: ADME.

The next series deals with Cytochrome P450 2C19 (Homo sapiens, UniProt P33261). In words: Concentration required to inhibit cytochrome P450 isozyme CYP2C19 in vitro by 50%. Type of series: ADME.
A further series concerns the target Cytochrome P450 2C9 (Homo sapiens, UniProt P11712). In words: Concentration required to inhibit Cytochrome P450 2C9 in vitro by 50%.
Series [3] can be described thus: Steady-state volume of distribution in dog when administered intravenously at 2 mg/kg. Type of series: ADME, organism-based, Canis lupus familiaris. Further details: dose 2 mg/kg, route intravenous. As to conditions: in vivo, iv, read-out: Vss.
The next series has as its system COLO 205. The series is described as follows: In vitro inhibitory concentration against COLO 205 (colon) cell line with ATP concentration at 1/2Km. Type of series: functional, cell-based. As to conditions: Homo sapiens.
Another series deals with RD. In words: In vitro inhibitory concentration against RD1 (rhabdomyosarcoma) cell line with ATP concentration at 1/2Km. Type of series: functional, cell-based. Particulars: Homo sapiens.
The nature of series [4]: Steady-state volume of distribution in mouse when administered intravenously at 4 mg/kg. Type of series: ADME, organism-based. Further details: dose 4 mg/kg, route intravenous. Particulars: in vivo, iv, read-out: Vss.
Series [5] in a line: Bioavailability in mouse administered perorally at 20 mg/kg. Type of series: ADME, organism-based. Particulars: in vivo, po.
Series [6] is described as follows: Total clearance in dog when administered intravenously at 2 mg/kg. Further details: dose 2 mg/kg, route intravenous. As to conditions: in vivo, iv, read-out: CLtot. Type of series: ADME, organism-based, Canis lupus familiaris.
Series [7] is described as follows: Bioavailability in monkey at 5 mg/kg oral dose. Type of series: ADME, organism-based. As to conditions: cercopithecidae, in vivo.
Series [8] is described as follows: Total clearance in rat when administered intravenously at 4 mg/kg. Type of series: ADME, organism-based. Further details: dose 4 mg/kg, route intravenous. As to conditions: in vivo, iv, read-out: CLtot.
In series [9] the target is Dual specificity mitogen-activated protein kinase kinase 1 (Homo sapiens, UniProt Q02750). The series is described as follows: In vitro inhibitory concentration against MEK with ATP concentration at 1/2Km. An outline of the steps:
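Cell-free kinase inhibition assay. ATP was set at ½ Km, determined separately for each kinase, and the IC50 was derived under that condition.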

The nature of series [10]: Total clearance in mouse when administered intravenously at 4 mg/kg. Type of series: ADME, organism-based. Further details: dose 4 mg/kg, route intravenous. As to conditions: in vivo, iv, read-out: CLtot.
Series [11] in a line: In vitro inhibitory concentration against Geo (colon) cell line with ATP concentration at 1/2Km. Type of series: functional, Homo sapiens.
A short description of series [12]: Maximum concentration in dog administered orally at 5 mg/kg. Further details: dose 5 mg/kg, route oral. As to conditions: in vivo, po. Type of series: ADME, organism-based, Canis lupus familiaris.
The nature of series [13]: Steady-state volume of distribution in rat when administered intravenously at 4 mg/kg. Type of series: ADME, organism-based. Further details: dose 4 mg/kg, route intravenous. Particulars: in vivo, iv, read-out: Vss.
The next series deals with MCF7. In words: In vitro inhibitory concentration against MCF-7(breast) cell line with ATP concentration at 1/2Km. Particulars: Homo sapiens. Type of series: functional, cell-based.
Series [14] is described as follows: Bioavailability in dog at 5 mg/kg oral dose. Type of series: ADME, organism-based, Canis lupus familiaris. Particulars: in vivo.
Series [15] in a line: In vitro inhibitory concentration against MDA PCa-2b (prostate) cell line with ATP concentration at 1/2Km. Type of series: functional, Homo sapiens.
Series [16] is described as follows: Steady-state volume of distribution in monkey when administered intravenously at 2 mg/kg. Type of series: ADME, organism-based. Further details: dose 2 mg/kg, route intravenous. Particulars: cercopithecidae, in vivo, iv, read-out: Vss.
A short description of series [17]: Maximum concentration in rat administered orally at 50 mg/kg. Further details: dose 50 mg/kg, route oral. Type of series: ADME, organism-based. As to conditions: in vivo, po.
Series [18] in a line: Maximum concentration in mouse administered orally at 20 mg/kg. Type of series: ADME, organism-based. Further details: dose 20 mg/kg, route oral. As to conditions: in vivo, po.
Series [19] in a line: Bioavailability in rat administered perorally at 50 mg/kg. As to conditions: in vivo, po. Type of series: ADME, organism-based.
Series [20] can be described thus: Maximum concentration in monkey administered orally at 5 mg/kg. Type of series: ADME, organism-based. Further details: dose 5 mg/kg, route oral. Particulars: cercopithecidae, in vivo, po.
The nature of series [21]: Total clearance in monkey at 2 mg/kg intravenous dose. Type of series: ADME, organism-based. Further details: dose 2 mg/kg, route intravenous. Particulars: cercopithecidae, in vivo, read-out: CLtot.

T1 sequence (P08684 whole entry): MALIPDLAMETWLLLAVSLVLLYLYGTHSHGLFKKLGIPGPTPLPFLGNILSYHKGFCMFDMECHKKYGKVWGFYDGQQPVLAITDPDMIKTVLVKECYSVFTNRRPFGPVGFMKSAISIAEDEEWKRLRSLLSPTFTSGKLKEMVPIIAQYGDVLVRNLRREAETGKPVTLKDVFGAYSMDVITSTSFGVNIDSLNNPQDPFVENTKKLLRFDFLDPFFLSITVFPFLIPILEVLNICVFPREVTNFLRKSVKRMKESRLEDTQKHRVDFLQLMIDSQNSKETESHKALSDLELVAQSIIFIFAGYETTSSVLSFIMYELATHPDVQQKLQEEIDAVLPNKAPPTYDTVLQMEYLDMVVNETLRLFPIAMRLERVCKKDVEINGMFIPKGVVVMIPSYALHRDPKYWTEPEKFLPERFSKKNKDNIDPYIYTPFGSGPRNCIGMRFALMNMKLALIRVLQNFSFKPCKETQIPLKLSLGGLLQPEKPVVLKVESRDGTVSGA
Dual specificity mitogen-activated protein kinase kinase 1, sequence (Q02750 whole entry): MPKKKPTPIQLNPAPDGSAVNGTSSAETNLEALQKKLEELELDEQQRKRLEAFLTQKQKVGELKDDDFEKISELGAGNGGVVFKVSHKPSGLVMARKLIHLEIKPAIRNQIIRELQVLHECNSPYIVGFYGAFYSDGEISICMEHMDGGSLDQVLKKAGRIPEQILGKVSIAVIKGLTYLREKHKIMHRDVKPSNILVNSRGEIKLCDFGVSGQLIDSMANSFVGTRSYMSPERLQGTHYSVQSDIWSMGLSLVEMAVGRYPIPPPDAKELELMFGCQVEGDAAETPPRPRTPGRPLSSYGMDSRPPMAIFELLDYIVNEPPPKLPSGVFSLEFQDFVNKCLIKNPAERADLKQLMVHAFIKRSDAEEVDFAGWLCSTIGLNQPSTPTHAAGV
Cytochrome P450 2C19, sequence (P33261 whole entry): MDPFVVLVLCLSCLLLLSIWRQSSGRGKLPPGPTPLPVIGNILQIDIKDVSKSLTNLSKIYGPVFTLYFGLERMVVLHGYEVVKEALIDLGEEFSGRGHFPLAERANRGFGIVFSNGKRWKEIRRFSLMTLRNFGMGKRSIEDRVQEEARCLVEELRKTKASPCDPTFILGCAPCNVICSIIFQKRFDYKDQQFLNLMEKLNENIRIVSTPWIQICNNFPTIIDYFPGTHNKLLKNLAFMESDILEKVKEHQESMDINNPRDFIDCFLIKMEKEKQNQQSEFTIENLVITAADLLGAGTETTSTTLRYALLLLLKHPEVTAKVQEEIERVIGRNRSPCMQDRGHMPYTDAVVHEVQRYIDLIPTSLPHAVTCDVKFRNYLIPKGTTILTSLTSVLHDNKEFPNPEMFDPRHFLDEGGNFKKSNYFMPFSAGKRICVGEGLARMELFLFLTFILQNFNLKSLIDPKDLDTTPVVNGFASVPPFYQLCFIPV
Cytochrome P450 2C9, sequence (P11712 whole entry): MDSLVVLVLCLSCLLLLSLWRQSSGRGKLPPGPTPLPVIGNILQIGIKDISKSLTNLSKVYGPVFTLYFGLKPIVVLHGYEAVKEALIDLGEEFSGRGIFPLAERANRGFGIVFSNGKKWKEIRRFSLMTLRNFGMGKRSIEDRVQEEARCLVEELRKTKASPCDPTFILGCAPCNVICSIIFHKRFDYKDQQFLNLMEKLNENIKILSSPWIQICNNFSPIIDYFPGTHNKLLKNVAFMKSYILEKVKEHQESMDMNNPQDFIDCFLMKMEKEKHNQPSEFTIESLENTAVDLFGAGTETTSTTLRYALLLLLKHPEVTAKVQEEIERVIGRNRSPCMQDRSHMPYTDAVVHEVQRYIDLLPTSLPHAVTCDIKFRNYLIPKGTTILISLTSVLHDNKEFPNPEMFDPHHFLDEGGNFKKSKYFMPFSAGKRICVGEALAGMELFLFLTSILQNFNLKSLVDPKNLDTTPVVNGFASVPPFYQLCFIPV

In the case of `Cc1cc(-n2ccnc2)cc2[nH]c(-c3c(NCC(O)c4cccc(Cl)c4)cc[nH]c3=O)nc12` (configuration not stated), the IC50 (usually the concentration needed to halve the response being measured) at Cytochrome P450 3A4 [1] was below 18 nM; against Cytochrome P450 3A4 [2], below 18 nM; against Cytochrome P450 1A2 it was below 18 nM; against Cytochrome P450 2C19, 26 nM; against Cytochrome P450 2C9, below 18 nM.

On to `Cc1cc(N2CCOCC2)cc2[nH]c(-c3c(NC[C@@H](O)c4cccc(Cl)c4)cc[nH]c3=O)nc12`, for which the Vd in [3] worked out at 1.3 L/kg; in series [4], 1.9 L/kg; in [13], 0.8 L/kg; in series [16], 1.4 L/kg. In addition, the IC50 with COLO 205 stood at 212 nM; in the series on RD, 202 nM; in series [9] it was 182 nM; in [11], 320 nM; in the series with MCF7 it was 460 nM; in series [15] it was 194 nM. Also, the bioavailability – broadly, dose-corrected exposure relative to a reference, in per cent – in series [5] is 50%; in series [7], 32%; in [14], 70%; in series [19], above 100%. Also, the clearance came out at 4.1 mL/min/kg in series [6], 5.8 mL/min/kg in series [8], 37.8 mL/min/kg in [10] and 16.5 mL/min/kg in series [21]. The Cmax (usually the peak of the concentration-time curve) in [12] was 4.1 µM; in series [17], 69 µM; in series [18], 3.8 µM; in [20] it was 1.3 µM.

These data come from ChEMBL document CHEMBL1143653, “Discovery of a (1H-benzoimidazol-2-yl)-1H-pyridin-2-one (BMS-536924) inhibitor of insulin-like growth factor I receptor kinase with in vivo antitumor activity” (J Med Chem, 2005).
